Test results published in ChEMBL document CHEMBL4616638, “Inhibition of HIV-1 RT activity by a new series of 3-(1,3,4-thiadiazol-2-yl)thiazolidin-4-one derivatives” (Bioorg Med Chem, 2020).

How the values were obtained:
[1] = Cytotoxicity against human MT4 cells assessed as reduction in cell viability after 5 days by MTT assay; format: cell-based
Procedure, shortened: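 Mock-infected MT-4 cells (6 × 10^5 cells/ml) run alongside infected wells, receiving serial 5-fold compound dilutions in triplicate. After 5 days, MTT formazan read at 540 and 690 nm, median of three wells. CC50 is the concentration lowering OD540 of mock-infected control by 50%.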

[2] = tested on: Human immunodeficiency virus 1; assay: Antiviral activity against HIV1 infected in human MT4 cells assessed as reduction in virus-induced cytopathic effect after 5 days by MTT assay; format: functional, organism-based; conditions: Human immunodeficiency virus 1, MT4, 120 h
Procedure, shortened: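 HIV stock at 100–300 CCID50 added to MT-4 cells (6 × 10^5 cells/ml after centrifugation of exponentially growing cells), compounds as serial 5-fold dilutions in triplicate wells. After 5 days, viability read by MTT reduction at 540 and 690 nm, median of three wells. EC50 taken as concentration reducing virus-induced cytopathic effect by 50%.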

[3] = Selectivity index, ratio of CC50 for human MT4 cells to EC50 for antiviral activity againstHIV1 infected in human MT4 cells; format: toxicity, cell-based; conditions: read-out: Ratio CC50/EC50
Procedure, shortened: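 Ratio CC50/EC50, both from the same 5-day MTT run in MT-4 cells, mock-infected versus HIV-infected (100–300 CCID50) wells.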

[4] = biological target: Human immunodeficiency virus type 1 reverse transcriptase (Human immunodeficiency virus 1, UniProt Q72547); assay: Inhibition of wild type recombinant HIV1 reverse transcriptase p66/p51 using poly(rA)/oligo(dT)16 as template/primer measured after 40 mins by picogreen dye-based spectrofluorometric method

For `O=C1CSC(c2ccc(Cl)cc2)N1c1n[nH]c(=S)s1` (stereo unspecified), the CC50 at 120 h [1] was 195 µM, the EC50 [2] was > 195 µM and the selectivity ratio [3] was < 1. For the same compound, the IC50 [4] was > 363 µM.
For `CS(=O)(=O)c1ccc(NC(=O)CSc2nnc(N3C(=O)CSC3c3ccc(Cl)cc3)s2)cc1` (stereo unspecified), the CC50 at 120 h [1] was 116 µM, the EC50 [2] was > 116 µM and the selectivity ratio [3] was < 1. It also gave an IC50 [4] of 39.4 µM.
With `NS(=O)(=O)c1ccc(NC(=O)CSc2nnc(N3C(=O)CSC3c3ccccc3Cl)s2)cc1` (stereo unspecified) the CC50 at 120 h [1] was ≥ 18.8 µM, the EC50 [2] was > 18.8 µM and the IC50 [4] was 21.8 µM.
For `NS(=O)(=O)c1ccc(NC(=O)CSc2nnc(N3C(=O)CSC3c3ccc(Cl)cc3)s2)cc1` (stereo unspecified), the CC50 at 120 h [1] was ≥ 222 µM, the EC50 [2] was ≥ 225 µM and the IC50 [4] was 72 µM.
For `CS(=O)(=O)c1ccc(NC(=O)CSc2nnc(N3C(=O)CSC3c3cccc(Cl)c3)s2)cc1` (stereo unspecified), the CC50 at 120 h [1] was 113 µM, the EC50 [2] was > 113 µM and the selectivity ratio [3] was < 1. It also gave an IC50 [4] of 15.8 µM.
In the case of `O=C1CSC(c2cccc(Cl)c2)N1c1nnc(S)s1` (stereo unspecified), the CC50 at 120 h [1] is reported as 238 µM, the EC50 [2] is reported as > 238 µM and the selectivity ratio [3] is reported as < 1. For the same compound, the IC50 [4] was > 100 µM.
For `O=C1CSC(c2ccccc2)N1c1nnc(S)s1` (stereo unspecified), the CC50 at 120 h [1] was > 423 µM, the EC50 [2] was 32 µM and the selectivity ratio [3] was 13. For the same compound, the IC50 [4] was > 100 µM.
With `CS(=O)(=O)c1ccc(NC(=O)CSc2nnc(N3C(=O)CSC3c3ccccc3)s2)cc1` (stereo unspecified) the CC50 at 120 h [1] was 130 µM, the EC50 [2] was > 130 µM and the selectivity ratio [3] was < 1. It also gave an IC50 [4] of 40.6 µM.
With `NS(=O)(=O)c1ccc(NC(=O)CSc2nnc(N3C(=O)CSC3c3cccc(Cl)c3)s2)cc1` (stereo unspecified) the CC50 at 120 h [1] was 118 µM, the EC50 [2] was > 118 µM and the selectivity ratio [3] was < 1. It also gave an IC50 [4] of 19.2 µM.
With `CS(=O)(=O)c1ccc(NC(=O)CSc2nnc(N3C(=O)CSC3c3ccccc3Cl)s2)cc1` (stereo unspecified) the CC50 at 120 h [1] was ≥ 173 µM, the EC50 [2] was ≥ 173 µM and the IC50 [4] was 11.8 µM.
With `NS(=O)(=O)c1ccc(NC(=O)CSc2nnc(N3C(=O)CSC3c3ccccc3)s2)cc1` (stereo unspecified) the CC50 at 120 h [1] was 99.2 µM, the EC50 [2] was > 99.2 µM and the selectivity ratio [3] was < 1. For the same compound, the IC50 [4] was 30.6 µM.
For `O=C1CSC(c2ccccc2Cl)N1c1nnc(S)s1` (stereo unspecified), the CC50 at 120 h [1] was 200 µM, the EC50 [2] was > 200 µM and the selectivity ratio [3] was < 1. The IC50 [4] was > 100 µM.
For `Cc1ccnc2c1NC(=O)c1cccnc1N2C1CC1` [NEVIRAPINE], the CC50 at 120 h [1] was > 15 µM.
